In ChEMBL document CHEMBL2331304, “N1,N3-disubstituted uracils as nonnucleoside inhibitors of HIV-1 reverse transcriptase” (Bioorg Med Chem, 2013):
Calls of active or inactive are those of the source. No cut-off for these calls is given here.

Legend:
[1] = biological target: Human immunodeficiency virus type 1 reverse transcriptase (Human immunodeficiency virus 1, UniProt Q72547); assay: Non-competitive inhibition of wild type HIV1 reverse transcriptase p66/p51 after 30 mins by liquid scintillation counting
MT4 = assay: Cytotoxicity against human MT4 cells after 4 days by MTT assay; assay type: cell-based; conditions: mt4, 96 h
[2] = test system: Human immunodeficiency virus 1; assay: Antiviral activity against HIV1 3B infected in human MT4 cells assessed as inhibition of virus-induced cytopathic effect after 4 days by MTT assay; assay type: functional, organism-based; conditions: Human immunodeficiency virus 1, 3B, MT4, 96 h
Outline: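 HIV-1 in MT-4 cells at 1 × 10^5 cells/ml, infected at MOI 0.02 (virus stock titrated as CCID50), then plated immediately onto varying compound concentrations. After 4 days at 37 °C, viable cells counted by MTT.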

Human alphaherpesvirus 3 = assay: Antiviral activity against Varicella zoster virus; assay type: functional, organism-based
Outline: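 VZV strain Oka and the TK− strain 07-1 were inoculated at 20 PFU onto confluent cell monolayers in the presence of varying compound concentrations. Plaque formation was recorded once complete in untreated infected controls.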

Punta Toro virus = assay: Antiviral activity against Punta Toro virus; assay type: functional, organism-based
Sindbis virus = assay: Antiviral activity against Sindbis virus; assay type: functional, organism-based
[3] = test system: Mammalian orthoreovirus 1; assay: Antiviral activity against Reovirus 1; assay type: functional, organism-based
Human respirovirus 3 = assay: Antiviral activity against Parainfluenza virus 3; assay type: functional, organism-based
Influenza B virus = assay: Antiviral activity against influenza B virus; assay type: functional, organism-based
Influenza A virus [4] = assay: Antiviral activity against Influenza A virus H3N2; assay type: functional, organism-based
Influenza A virus [5] = assay: Antiviral activity against Influenza A virus H1N1; assay type: functional, organism-based
[6] = test system: Respiratory syncytial virus; assay: Antiviral activity against Respiratory syncytial virus; assay type: functional, organism-based
Coxsackievirus B4 = assay: Antiviral activity against Coxsackievirus B4; assay type: functional, organism-based
[7] = test system: Vesicular stomatitis virus; assay: Antiviral activity against Vesicular stomatitis virus; assay type: functional, organism-based
Vaccinia virus = assay: Antiviral activity against Vaccinia virus; assay type: functional, organism-based; conditions: Orthopoxvirus vaccinia
Human alphaherpesvirus 2 = assay: Antiviral activity against Human herpesvirus 2; assay type: functional, organism-based
Outline: (§1)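 Confluent HEL, Vero, HeLa or MDCK monolayers (cell type per virus not specified) were inoculated with 100 CCID50 of virus, with a range of compound concentrations. Strains were HSV-1 KOS and TK− ACV-resistant KOS, HSV-2 Lyons and G, and HCMV AD-169 and Davis. Cytopathicity or plaques were scored once complete in untreated infected controls.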

Human alphaherpesvirus 1 = assay: Antiviral activity against Human herpesvirus 1; assay type: functional, organism-based; outline: as §1
Feline coronavirus = assay: Antiviral activity against Feline coronavirus; assay type: functional, organism-based
[8] = Selectivity index, ratio of CC50 for human MT4 cells to EC50 for HIV1 3B infected in human MT4 cells; assay type: toxicity, cell-based; conditions: MT4 cells (uninfected for CC50; HIV-1 3B infected for EC50)

| Compound | Ki [1] | CC50 (MT4) | EC50 [2] | Activity (Human alphaherpesvirus 3) | Activity (Punta Toro virus) | Activity (Sindbis virus) | Activity [3] | Activity (Human respirovirus 3) | Activity (Influenza B virus) | Activity (Influenza A virus [4]) | Activity (Influenza A virus [5]) | Activity [6] | Activity (Coxsackievirus B4) | Activity [7] | Activity (Vaccinia virus) | Activity (Human alphaherpesvirus 2) | Activity (Human alphaherpesvirus 1) | Activity (Feline coronavirus) | selectivity ratio [8] |
| --- | --- | --- | --- | --- | --- | --- | --- | --- | --- | --- | --- | --- | --- | --- | --- | --- | --- | --- | --- |
| Cc1ccc(OCCn2cc(C)c(=O)n(Cc3ccccc3)c2=O)cc1 | 1 µM | > 356 µM | > 356 µM | inactive | inactive | inactive | inactive | inactive | inactive | inactive | inactive | inactive | inactive | inactive | inactive | inactive | inactive | inactive |  |
| Cc1ccc(OCCn2ccc(=O)n(Cc3ccccc3)c2=O)cc1C | > 100 µM | 60 µM | > 60 µM | inactive | inactive | inactive | inactive | inactive | inactive | inactive | inactive | inactive | inactive | inactive | inactive | inactive | inactive | inactive |  |
| Cc1ccccc1OCCn1ccc(=O)n(Cc2ccccc2)c1=O | > 100 µM | 117 µM | > 117 µM | inactive | inactive | inactive | inactive | inactive | inactive | inactive | inactive | inactive | inactive | inactive | inactive | inactive | inactive | inactive |  |
| Cc1ccc(OCCn2c(=O)n(Cc3ccccc3)c(=O)c3ccccc32)cc1 | 1 µM | 25 µM | > 25 µM | inactive | inactive | inactive | inactive | inactive | inactive | inactive | inactive | inactive | inactive | inactive | inactive | inactive | inactive | inactive |  |
| O=c1ccn(CCOc2ccc(-c3ccccc3)cc2)c(=O)n1Cc1ccccc1 | 8.1 µM | 31 µM | 8.3 µM | inactive | inactive | inactive | inactive | inactive | inactive | inactive | inactive | inactive | inactive | inactive | inactive | inactive | inactive | inactive | 3.8 |
| Cc1ccc(OCCn2ccc(=O)n(CCc3ccccc3)c2=O)cc1 | 6.5 µM | 129 µM | > 129 µM | inactive | inactive | inactive | inactive | inactive | inactive | inactive | inactive | inactive | inactive | inactive | inactive | inactive | inactive | inactive |  |
| Cc1cc(C)cc(OCCn2ccc(=O)n(Cc3ccccc3)c2=O)c1 | > 100 µM | 46 µM | > 46 µM | inactive | inactive | inactive | inactive | inactive | inactive | inactive | inactive | inactive | inactive | inactive | inactive | inactive | inactive | inactive |  |
| O=c1ccn(CCOc2ccc(Cl)cc2)c(=O)n1Cc1ccccc1 | 22 µM | 36 µM | > 36 µM | inactive | inactive | inactive | inactive | inactive | inactive | inactive | inactive | inactive | inactive | inactive | inactive | inactive | inactive | inactive |  |
| O=c1ccn(CCOc2ccc3ccccc3c2)c(=O)n1Cc1ccccc1 | 1 µM | 37 µM | > 37 µM | inactive | inactive | inactive | inactive | inactive | inactive | inactive | inactive | inactive | inactive | inactive | inactive | inactive | inactive | inactive |  |
| Cc1ccnc2c1NC(=O)c1cccnc1N2C1CC1 [NEVIRAPINE] |  | > 4 µM | 0.048 µM |  |  |  |  |  |  |  |  |  |  |  |  |  |  |  |  |
| CC(C)(C)c1ccc(OCCn2ccc(=O)n(Cc3ccccc3)c2=O)cc1 | 15 µM | 63 µM | > 63 µM | inactive | inactive | inactive | inactive | inactive | inactive | inactive | inactive | inactive | inactive | inactive | inactive | inactive | inactive | inactive |  |
| Cc1ccc(OCCn2ccc(=O)n(Cc3ccccc3C)c2=O)cc1 | > 100 µM | 46 µM | > 46 µM | inactive | inactive | inactive | inactive | inactive | inactive | inactive | inactive | inactive | inactive | inactive | inactive | inactive | inactive | inactive |  |
| Cc1ccc(OCCn2ccc(=O)n(Cc3c(C)cc(C)cc3C)c2=O)cc1 | > 100 µM | 133 µM | > 133 µM | inactive | inactive | inactive | inactive | inactive | inactive | inactive | inactive | inactive | inactive | inactive | inactive | inactive | inactive | inactive |  |
| Cc1ccc(Cn2c(=O)ccn(CCOc3ccc(C)cc3)c2=O)cc1 | 47 µM | 250 µM | > 250 µM | inactive | inactive | inactive | inactive | inactive | inactive | inactive | inactive | inactive | inactive | inactive | inactive | inactive | inactive | inactive |  |
